Data set [1] has as its target Histamine H3 receptor (Cavia porcellus) (UniProt Q9JI35). The experiment in a line: Compound was tested for H3-antagonist potency on electrically stimulated guinea pig ileum; Unsurmountable antagonism at concentration > 10^-7 M. It counts as functional, tissue-based.
A short description of data set [2]: dissociation constant corresponding to the 4(5)-alkylimidazole. It counts as ADME. Conditions: read-out: pKa,1. A digest of the protocol: (§1)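 pH-metric titration at 25.0 ± 0.1 °C with 0.15 M KCl, samples 0.5–4 mM; for poorly water-soluble compounds, values from 15–60 wt % methanol/water with Yasuda–Shedlovsky extrapolation; refined by nonlinear least squares.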

Data set [3] can be described thus: LogP of the free base (neutral species). It counts as physicochemical. Conditions: octanol/water. A digest of the protocol:
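pH-metric method: octanol/water titrations with Bjerrum plots, 0.15 M KCl ionic strength, 25.0 ± 0.1 °C, samples 0.5–4 mM; constants refined by nonlinear least squares.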

For data set [4], the target named is Histamine H3 receptor (Rattus norvegicus, UniProt Q9QYN8). The experiment in a line: Inhibition of [3H]NAMHA binding to rat brain membrane histamine H3-receptor.
Data set [5] in a line: dissociation constant corresponding to the 4(5)-phenyl-2-thiomidazole. The format is ADME. The settings on record: read-out: pKa,2. A digest of the protocol:
as §1

The target of data set [6] is Histamine H3 receptor (Cavia porcellus, UniProt Q9JI35). The experiment in a line: Histamine H3-antagonist potency on electrically stimulated guinea pig ileum. It counts as functional, tissue-based. Conditions: read-out: pA2 (converted). The method in brief:
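Guinea pig (350–550 g) terminal ileum under 1 g load in Krebs Henseleit, 37 °C, O₂ 95%:CO₂ 5%, equilibrated ≥60 min; transmural stimulation (0.1 Hz, 1 ms, submax voltage). Compounds up to 10⁻⁶ M, 30 min, then cumulative (R)-α-methylhistamine (10⁻⁹–10⁻⁶ M) inhibiting twitch, recorded isometrically. pA₂ by Schild regression; mean ± SEM of 10–12 observations.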

Active and inactive are the calls of the source. The rule behind the calls is not given here.

Chain of Histamine H3 receptor (Cavia porcellus, UniProt Q9JI35) (Q9JI35 whole entry): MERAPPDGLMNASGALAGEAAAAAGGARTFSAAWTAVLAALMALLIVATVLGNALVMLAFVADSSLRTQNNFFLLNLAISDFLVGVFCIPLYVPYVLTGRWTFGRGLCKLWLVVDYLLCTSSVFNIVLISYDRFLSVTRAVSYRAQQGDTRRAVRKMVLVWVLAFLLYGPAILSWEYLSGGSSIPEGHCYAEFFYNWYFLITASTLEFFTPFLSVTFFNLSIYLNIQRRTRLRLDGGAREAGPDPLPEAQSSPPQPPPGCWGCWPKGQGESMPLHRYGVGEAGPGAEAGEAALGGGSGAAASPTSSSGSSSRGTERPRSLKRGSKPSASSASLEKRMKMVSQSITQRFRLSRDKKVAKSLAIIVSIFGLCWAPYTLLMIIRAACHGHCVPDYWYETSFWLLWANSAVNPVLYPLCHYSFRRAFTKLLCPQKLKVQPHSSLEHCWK
Chain of Histamine H3 receptor (Rattus norvegicus, UniProt Q9QYN8) (Q9QYN8 whole entry): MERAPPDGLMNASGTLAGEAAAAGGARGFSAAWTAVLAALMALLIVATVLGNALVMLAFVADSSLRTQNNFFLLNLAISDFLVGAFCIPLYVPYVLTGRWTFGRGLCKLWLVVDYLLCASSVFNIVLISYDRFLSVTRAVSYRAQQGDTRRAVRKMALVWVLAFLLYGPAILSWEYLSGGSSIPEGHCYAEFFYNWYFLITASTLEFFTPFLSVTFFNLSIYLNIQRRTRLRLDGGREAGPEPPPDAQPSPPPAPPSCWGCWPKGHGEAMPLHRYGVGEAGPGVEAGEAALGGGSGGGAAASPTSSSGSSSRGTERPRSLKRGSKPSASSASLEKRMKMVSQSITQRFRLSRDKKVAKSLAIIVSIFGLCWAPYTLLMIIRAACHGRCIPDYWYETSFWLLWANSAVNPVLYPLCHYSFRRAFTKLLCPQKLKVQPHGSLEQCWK
Chain of Histamine H3 receptor (Cavia porcellus) (Q9JI35 whole entry): as the sequence (Q9JI35 whole entry) above

One may read the pKa as the pH at which an ionisable group is half protonated. As usually defined, the logP is the decadic logarithm of the partition coefficient of the neutral form, usually between octanol and water. What is called Ki is a measure of affinity in units of concentration, obtained from inhibition or displacement. Low readings indicate higher affinity, high ones lower affinity. For the compound `CCCc1ccc(-c2c[nH]c(SCCc3c[nH]cn3)n2)cc1`, the pA2 result in data set [1] is “inactive”. The results for the pKa in data set [2] and in data set [5] were 4.34 and 7.03, respectively. The logP in data set [3] was 4.09. On Histamine H3 receptor [4], this compound gave an inhibition constant (Ki) of 39.8 nM.

Regarding `CN(C)c1ccc(-c2c[nH]c(SCCc3c[nH]cn3)n2)cc1`, the Kb on Histamine H3 receptor [6] was 52.5 nM. Besides, the inhibitory constant (Ki) at Histamine H3 receptor [4] was 29.5 nM.

On to `CCCOc1cccc(-c2c[nH]c(SCCc3c[nH]cn3)n2)c1`, for which, in data set [1], the pA2 entry is “inactive”. In addition, the pKa is 4.04 in data set [2] and 7.04 in data set [5]. Also, the lipophilicity (logP) in data set [3] worked out at 3.7. Also, on Histamine H3 receptor [4], the Ki is 9.33 nM.

Consider `O=[N+]([O-])c1cccc(-c2c[nH]c(SCCc3c[nH]cn3)n2)c1`, for which the values for the pKa in data set [2] and in data set [5] were 3.21 and 6.89, respectively. At Histamine H3 receptor [6], the Kb was 3.47 nM. For the same compound, in data set [3], the logP was 2.43. Further, at Histamine H3 receptor [4], the Ki was 30.9 nM.

As to `NC(=O)c1cccc(-c2cnc(SCCc3c[nH]cn3)[nH]2)c1`, the pKa in data set [2] stood at 4.01; in data set [5], 7.05. For the same compound, the Kb at Histamine H3 receptor [6] was 145 nM. Further, the logP in data set [3] worked out at 1.61. Also, on Histamine H3 receptor [4], the Ki is 16.2 nM.

Consider `O=S(=O)(Oc1ccc(-c2cnc(SCCc3c[nH]cn3)[nH]2)cc1)c1ccccc1`, for which the pKa in data set [2] came to 3.84; in data set [5], 6.93. Besides, the Kb at Histamine H3 receptor [6] is 50.1 nM. The compound further had a logP in data set [3] of 3.72. In addition, the affinity at Histamine H3 receptor [4] corresponds to a Ki of 2.95 nM.

Consider `Clc1ccc(-c2c[nH]c(SCCc3c[nH]cn3)n2)cc1`, for which the pKa is 4.12 in data set [2] and 7.1 in data set [5]. Moreover, at Histamine H3 receptor [6], the Kb is 1.35 nM. This compound showed a log partition coefficient (logP) in data set [3] of 3.66. The same compound showed a Ki at Histamine H3 receptor [4] of 35.5 nM.

Consider `O=[N+]([O-])c1ccc(-c2cnc(SCCc3c[nH]cn3)[nH]2)cc1`, for which the results for the pKa in data set [2] and in data set [5] were 3.13 and 6.94, respectively. The Kb on Histamine H3 receptor [6] was 16.2 nM. The lipophilicity (logP) in data set [3] is 2.75. Besides, the affinity at Histamine H3 receptor [4], expressed as Ki, was 52.5 nM.

For the compound `Brc1cccc(-c2cnc(SCCc3c[nH]cn3)[nH]2)c1`, the pKa turned out to be 3.9 in data set [2] and 7.08 in data set [5]. For the same compound, the Kb on Histamine H3 receptor [6] was 7.76 nM. The compound also had a log partition coefficient (logP) in data set [3] of 3.76. The compound further gave a Ki at Histamine H3 receptor [4] of 14.1 nM.

In the case of `CCCCOc1ccc(-c2cnc(SCCc3c[nH]cn3)[nH]2)cc1`, the pKa in data set [2] was 4.3; in data set [5], 7.06. For the same compound, the Kb at Histamine H3 receptor [6] was 148 nM. Further, the lipophilicity (logP) in data set [3] was determined as 4.11.

Turning to `NC(=O)c1ccc(-c2c[nH]c(SCCc3c[nH]cn3)n2)cc1`, the pKa in data set [2] was found to be 3.63; in data set [5], 7.07. Moreover, the Kb at Histamine H3 receptor [6] was 117 nM. In data set [3], this compound displayed a logP of 1.4. Also, the affinity on Histamine H3 receptor [4] corresponds to a Ki of 28.2 nM.

With `c1ccc(-c2cnc(SCCc3c[nH]cn3)[nH]2)cc1`, the values for the pKa in data set [2] and in data set [5] were 4.28 and 7.07, respectively. Moreover, the Kb at Histamine H3 receptor [6] was 6.46 nM. The lipophilicity (logP) in data set [3] was 2.62. On Histamine H3 receptor [4], this compound had a Ki of 14.1 nM.

These data come from ChEMBL document CHEMBL1130112, “H3-receptor antagonists: synthesis and structure-activity relationships of para- and meta-substituted 4(5)-phenyl-2-[[2-[4(5)-imidazolyl]ethyl]thio]imidazoles” (J Med Chem, 1997).
